Converted amounts (≈) assume the structure as drawn.
Experiments:
Assay type in all cases: functional
Escherichia coli = experiment: In vitro for antibacterial activity against Gram-negative Escherichia coli […] JC-2.
In short: (§1)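 MIC in µg/mL, determined by a standard twofold serial dilution method on agar media.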

Pseudomonas aeruginosa = experiment: In vitro antibacterial activity against Gram-negative Pseudomonas aeruginosa V-1.; in short: as §1
Staphylococcus aureus = experiment: In vitro antibacterial activity against Gram-positive, Staphylococcus aureus 209 P; in short: as §1

SMILES	MIC (Escherichia coli) [µg/mL]	MIC (Pseudomonas aeruginosa) [µg/mL]	MIC (Staphylococcus aureus) [µg/mL]
CCOC(=O)c1cn(CC)c2cc(N3CCNCC3)c(F)cc2c1=O	12.5 (≈ 36 µM)	50 (≈ 144 µM)	50 (≈ 144 µM)
CCn1ccc(=O)c2cc(F)c(N3CCNCC3)cc21	> 100	> 100	> 100
CCn1cc(C(=O)O)c(=O)c2cc(C#N)c(N3CCNCC3)cc21	0.39 (≈ 1.2 µM)	6.25 (≈ 19.2 µM)	12.5 (≈ 38.3 µM)
CCn1cc(C(=O)O)c(=O)c2cc(F)c(N3CCCCC3)cc21	1.56 (≈ 4.9 µM)	50 (≈ 157 µM)	0.78 (≈ 2.45 µM)
Cl.O=C(O)c1cn(CCO)c2cc(N3CCNCC3)c(F)cc2c1=O	0.39	3.13	1.56
CCn1cc(C(=O)O)c(=O)c2ccc(N3CCNCC3)c(Cl)c21.Cl	0.39	6.25	3.13
Cl.O=C(O)c1cn(CCF)c2cc(N3CCNCC3)c(F)cc2c1=O	0.1	0.78	1.56
C=CCn1cc(C(=O)O)c(=O)c2cc(F)c(N3CCNCC3)cc21.Cl	0.2	1.56	3.13
CCn1cc(C(=O)O)c(=O)c2ccc(N3CCNCC3)c(F)c21.Cl	0.78	1.56	12.5
Cl.Cn1cc(C(=O)O)c(=O)c2cc(F)c(N3CCNCC3)cc21	0.39	1.56	6.25
CCn1cc(C(=O)O)c(=O)c2cc(Cl)c(N3CCNCC3)cc21.Cl	0.2	3.13	1.56
CCCn1cc(C(=O)O)c(=O)c2cc(F)c(N3CCNCC3)cc21.Cl	0.2	3.13	1.56
CCn1cc(C(=O)O)c(=O)c2cc(Br)c(N3CCNCC3)cc21.Cl	0.39	12.5	3.13
CCn1cc(C(=O)O)c(=O)c2cc(C)c(N3CCNCC3)cc21.Cl	0.39	6.25	3.13
CCn1cc(C(=O)O)c(=O)c2cc(F)c(NCCN)cc21	6.25 (≈ 21.3 µM)	50 (≈ 170 µM)	> 100
CCn1cc(C(=O)O)c(=O)c2cc(F)c(N3CCNC(=O)C3)cc21 [3-OXO-1-PIPERAZINYL-NORFLOXACIN]	0.39 (≈ 1.17 µM)	12.5 (≈ 37.5 µM)	3.13 (≈ 9.39 µM)
CCn1cc(C(=O)O)c(=O)c2cc(F)c(N3CCN(C(C)=O)CC3)cc21 [4-N-ACETYL-1-PIPERAZINYL-NORFLOXACIN]	1.56 (≈ 4.32 µM)	25 (≈ 69.2 µM)	0.78 (≈ 2.16 µM)
CCn1cc(C(=O)O)c(=O)c2cc(F)c(N3CCN(C=O)CC3)cc21 [4-N-FORMYL-1-PIPERAZINYL-NORFLOXACIN]	0.39 (≈ 1.12 µM)	6.25 (≈ 18 µM)	1.56 (≈ 4.49 µM)
CCn1cc(C(=O)O)c(=O)c2cc(F)c(NCCNC(C)=O)cc21 [7-ACETYLAMINOETHYL-AMINO-FLUOROQUINONE]	25 (≈ 74.6 µM)	> 100	> 100
CCn1cc(C(=O)O)c(=O)c2cc(F)c(N)cc21 [7-AMINO-FLUOROQUINONE]	3.13 (≈ 12.5 µM)	> 100	> 100
CCn1cc(C(=O)O)c(=O)c2cc(F)c(C)cc21 [NALDIXIC ACID]	0.39 (≈ 1.56 µM)	50 (≈ 201 µM)	6.25 (≈ 25.1 µM)
CCn1cc(C(=O)O)c(=O)c2ccc(C)nc21 [NALIDIXIC ACID]	3.13 (≈ 13.5 µM)	100 (≈ 431 µM)	> 100
CCn1cc(C(=O)O)c(=O)c2cc(F)c(N3CCNCC3)cc21 [NORFLOXACIN]	0.05 (≈ 0.157 µM)	0.39 (≈ 1.22 µM)	0.39 (≈ 1.22 µM)
CCn1cc(C(=O)O)c(=O)c2cc3c(cc21)OCO3 [OXOLINIC ACID]	0.1 (≈ 0.383 µM)	25 (≈ 95.7 µM)	3.13 (≈ 12 µM)
CCn1cc(C(=O)O)c(=O)c2cc(F)c(N3CCN(C)CC3)cc21 [PEFLOXACIN]	0.1 (≈ 0.3 µM)		0.39 (≈ 1.17 µM)
CCn1cc(C(=O)O)c(=O)c2cnc(N3CCNCC3)nc21 [PIPEMIDIC ACID]	1.56 (≈ 5.14 µM)	12.5 (≈ 41.2 µM)	25 (≈ 82.4 µM)
